# Reference: ChEMBL document CHEMBL3632612, “Discovery of WQ-3810: Design, synthesis, and evaluation of 7-(3-alkylaminoazetidin-1-yl)fluoro-quinolones as orally active antibacterial agents” (Eur J Med Chem, 2015)
# How the values were obtained:
# [1] = system: Klebsiella pneumoniae; test: Antibacterial activity against Klebsiella pneumoniae KC-1 assessed as growth inhibition at 128 to 0.002 mg/L incubated for 18 hrs at 37 degC by agar dilution method; format: functional; details: KC-1, 18 h
# Method in brief: (§1)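 Agar dilution on Mueller Hinton agar per Japanese Society of Chemotherapy standard method; about 10⁴ cfu inoculated onto plates holding two-fold dilution series; incubation 37°C, 18 h; MIC read as growth endpoint.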
# [2] = Passive permeability of the compound after 5 hrs at 25 degC by PAMPA assay; format: physicochemical; details: read-out: Peff
# Method in brief: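 PAMPA: 10 µM compound in PBS with 5% MeOH in donor, PBS acceptor; 25°C, 5 h; both sides quantified by HPLC; Peff derived from donor/acceptor concentrations, volumes, 0.3 cm² filter area and 18,000 s; mean ± S.D., n=3.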
# [3] = system: Serratia marcescens; test: Antibacterial activity against Serratia marcescens T-55 assessed as growth inhibition at 128 to 0.002 mg/L incubated for 18 hrs at 37 degC by agar dilution method; format: functional; details: T-55, 18 h; method in brief: as §1
# [4] = system: Providencia rettgeri; test: Antibacterial activity against Providencia rettgeri W1008 assessed as growth inhibition at 128 to 0.002 mg/L incubated for 18 hrs at 37 degC by agar dilution method; format: functional; details: W1008, 18 h; method in brief: as §1
# [5] = system: Pseudomonas aeruginosa; test: Antibacterial activity against Pseudomonas aeruginosa E-2 assessed as growth inhibition at 128 to 0.002 mg/L incubated for 18 hrs at 37 degC by agar dilution method; format: functional; details: E-2, 18 h; method in brief: as §1
# [6] = system: Enterobacter cloacae; test: Antibacterial activity against Enterobacter cloacae IFO13535 assessed as growth inhibition at 128 to 0.002 mg/L incubated for 18 hrs at 37 degC by agar dilution method; format: functional; details: IFO13535, 18 h; method in brief: as §1
# [7] = Drug excretion in Sprague-Dawley rat bile assessed as unmetabolized form at 5 mg/kg, iv after 24 hrs by HPLC; format: ADME, organism-based; details: read-out: Drug excretion
# Method in brief: (§2)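 Six-week male Sprague-Dawley rats, fasted overnight; oral dose suspended in 0.5% methylcellulose, iv dose dissolved in 0.04 N NaOH. Urine from intact rats in metabolic cages, bile from bile duct-cannulated rats, 0–24 h. Bile alkaline-hydrolysed (1 N NaOH, 37°C, 1 h) to convert glucuronides; HPLC with UV 290 nm and internal standard; % of dose; mean ± S.D., three rats.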
# [8] = system: Klebsiella pneumoniae; test: Antibacterial activity against Klebsiella pneumoniae DT-S assessed as growth inhibition at 128 to 0.002 mg/L incubated for 18 hrs at 37 degC by agar dilution method; format: functional; method in brief: as §1
# [9] = system: Acinetobacter calcoaceticus; test: Antibacterial activity against Acinetobacter calcoaceticus Ac-54 assessed as growth inhibition at 128 to 0.002 mg/L incubated for 18 hrs at 37 degC by agar dilution method; format: functional; details: Ac-54, 18 h; method in brief: as §1
# [10] = system: Escherichia coli; test: Antibacterial activity against Escherichia coli KC-14 assessed as growth inhibition at 128 to 0.002 mg/L incubated for 18 hrs at 37 degC by agar dilution method; format: functional; details: KC-14, 18 h; method in brief: as §1
# [11] = Drug excretion in Sprague-Dawley rat urine at 10 mg/kg, po after 24 hrs by HPLC; format: ADME, organism-based; details: read-out: Drug excretion; method in brief: as §2
# [12] = system: Salmonella typhimurium; test: Antibacterial activity against Salmonella typhimurium IFO13245 assessed as growth inhibition at 128 to 0.002 mg/L incubated for 18 hrs at 37 degC by agar dilution method; format: functional, Salmonella enterica subsp. enterica serovar Typhimurium; details: Salmonella enterica, IFO13245, 18 h; method in brief: as §1
# [13] = Oral drug absorption in Sprague-Dawley rat at 10 mg/kg, po after 24 hrs by HPLC; format: ADME, organism-based; details: in vivo
# Method in brief: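 Absorption rate computed as total urinary plus biliary excretion (% of dose, summed means) after oral dosing divided by total after iv dosing; excretion measured in fasted male Sprague-Dawley rats by HPLC over 24 h, bile glucuronides alkaline-hydrolysed.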
# [14] = system: Pseudomonas aeruginosa; test: Antibacterial activity against Pseudomonas aeruginosa 15846 assessed as growth inhibition at 128 to 0.002 mg/L incubated for 18 hrs at 37 degC by agar dilution method; format: functional; details: Pseudomonas aeruginosa, 15846, 18 h; method in brief: as §1
# [15] = system: Citrobacter freundii; test: Antibacterial activity against Citrobacter freundii IFO1268 assessed as growth inhibition at 128 to 0.002 mg/L incubated for 18 hrs at 37 degC by agar dilution method; format: functional; details: IFO1268, 18 h; method in brief: as §1
# [16] = system: Escherichia coli; test: Antibacterial activity against Escherichia coli 177 assessed as growth inhibition at 128 to 0.002 mg/L incubated for 18 hrs at 37 degC by agar dilution method; format: functional; details: Escherichia coli, 177, 18 h; method in brief: as §1
# [17] = system: Proteus mirabilis; test: Antibacterial activity against Proteus mirabilis IFO3849 assessed as growth inhibition at 128 to 0.002 mg/L incubated for 18 hrs at 37 degC by agar dilution method; format: functional; details: IFO3849, 18 h; method in brief: as §1
# [18] = Drug excretion in Sprague-Dawley rat assessed as unmetabolized form at 5 mg/kg, iv after 24 hrs by HPLC; format: ADME, organism-based; details: in vivo, read-out: Drug excretion; method in brief: as §2
# [19] = system: Morganella morganii; test: Antibacterial activity against Morganella morganii W1026 assessed as growth inhibition at 128 to 0.002 mg/L incubated for 18 hrs at 37 degC by agar dilution method; format: functional; details: W1026, 18 h; method in brief: as §1
# [20] = Drug excretion in Sprague-Dawley rat bile assessed as unmetabolized form at 10 mg/kg, po after 24 hrs by HPLC; format: ADME, organism-based; details: read-out: Drug excretion; method in brief: as §2
# [21] = Drug excretion in Sprague-Dawley rat urine at 5 mg/kg, iv after 24 hrs by HPLC; format: ADME, organism-based; details: read-out: Drug excretion; method in brief: as §2
# [22] = system: Serratia marcescens; test: Antibacterial activity against Serratia marcescens IFO3736 assessed as growth inhibition at 128 to 0.002 mg/L incubated for 18 hrs at 37 degC by agar dilution method; format: functional; details: IFO3736, 18 h; method in brief: as §1
# [23] = Drug excretion in Sprague-Dawley rat at 10 mg/kg, po after 24 hrs by HPLC; format: ADME, organism-based; details: in vivo, read-out: Drug excretion; method in brief: as §2
# [24] = system: Pseudomonas aeruginosa; test: Antibacterial activity against Pseudomonas aeruginosa IFO3445 assessed as growth inhibition at 128 to 0.002 mg/L incubated for 18 hrs at 37 degC by agar dilution method; format: functional; details: IFO3445, 18 h; method in brief: as §1
# [25] = Solubility of the compound in JP2 solution at pH 6.8 after 24 hrs at 25 degC by HPLC; format: physicochemical
# Method in brief: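 Excess solid shaken in JP2 (50 mM potassium dihydrogenphosphate, pH 6.8) at 25°C for 24 h to equilibrium, filtered 0.45 µm; filtrate concentration by reversed-phase UPLC, UV 290 nm; mean ± S.D., n=3.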
# [26] = molecular target: DNA gyrase (Escherichia coli, UniProt P0AES4+P0AES6); test: Inhibition of Escherichia coli DNA gyrase preincubated for 5 mins at 37 degC before addition of relaxed pBR322 as substrate by supercoiling assay; format: protein-complex assay
# [27] = system: Proteus vulgaris; test: Antibacterial activity against Proteus vulgaris IFO3167 assessed as growth inhibition at 128 to 0.002 mg/L incubated for 18 hrs at 37 degC by agar dilution method; format: functional; details: IFO3167, 18 h; method in brief: as §1
# [28] = system: Escherichia coli; test: Antibacterial activity against Escherichia coli NIHJ assessed as growth inhibition at 128 to 0.002 mg/L incubated for 18 hrs at 37 degC by agar dilution method; format: functional; method in brief: as §1
smiles,measurement,setting,value
CCNC1CN(c2c(F)cc3c(=O)c(C(=O)O)cn(-c4nc(N)c(F)cc4F)c3c2C)C1,MIC,[1],0.12 µg/mL
same,Papp at 5 h,[2],0.29 ×10⁻⁶ cm/s
same,MIC,[3],0.12 µg/mL
same,MIC,[4],0.12 µg/mL
same,MIC,[5],0.12 µg/mL
same,MIC,[6],0.12 µg/mL
same,dose excreted at 24 h,[7],51%
same,MIC,[8],0.12 µg/mL
same,MIC,[9],0.12 µg/mL
same,MIC,[10],0.006 µg/mL
same,dose excreted at 24 h,[11],20%
same,MIC,[12],0.12 µg/mL
same,Fa at 24 h,[13],76%
same,MIC,[14],0.12 µg/mL
same,MIC,[15],0.12 µg/mL
same,MIC,[16],0.006 µg/mL
same,MIC,[17],0.12 µg/mL
same,dose excreted at 24 h,[18],91%
same,MIC,[19],0.12 µg/mL
same,dose excreted at 24 h,[20],49%
same,dose excreted at 24 h,[21],41%
same,MIC,[22],0.12 µg/mL
same,dose excreted at 24 h,[23],69%
same,MIC,[24],0.12 µg/mL
same,solubility at 24 h,[25],45 µg/mL
same,IC50,[26],174 nM
same,MIC,[27],0.12 µg/mL
same,MIC,[28],0.006 µg/mL
